Key:
[1] = target: GABA-A receptor; anion channel; assay: Displacement of [3H]muscimol from orthosteric binding site of GABA(A) receptor in Sprague-Dawley rat cortical synaptic membranes by liquid scintillation counting
[2] = target: GHB high-affinity binding site (rat)
[3] = target: T1, GABA-A receptor; alpha-1/beta-2/gamma-2 (Homo sapiens, UniProt P14867+P18507+P47870); type: cell-based
T1 sequence (P14867 whole entry): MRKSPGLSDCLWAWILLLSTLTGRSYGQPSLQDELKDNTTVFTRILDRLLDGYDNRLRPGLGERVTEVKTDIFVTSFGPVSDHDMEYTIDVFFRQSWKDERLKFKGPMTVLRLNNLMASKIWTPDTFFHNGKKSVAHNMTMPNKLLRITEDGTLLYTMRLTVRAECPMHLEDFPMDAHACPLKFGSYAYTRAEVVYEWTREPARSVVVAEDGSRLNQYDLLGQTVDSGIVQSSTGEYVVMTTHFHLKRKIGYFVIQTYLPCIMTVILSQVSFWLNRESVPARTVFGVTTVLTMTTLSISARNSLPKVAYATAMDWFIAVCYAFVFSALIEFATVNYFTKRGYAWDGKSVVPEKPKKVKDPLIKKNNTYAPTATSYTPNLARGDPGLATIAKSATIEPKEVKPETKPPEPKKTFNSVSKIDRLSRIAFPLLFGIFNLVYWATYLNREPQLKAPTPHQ
T1 sequence (P47870 whole entry): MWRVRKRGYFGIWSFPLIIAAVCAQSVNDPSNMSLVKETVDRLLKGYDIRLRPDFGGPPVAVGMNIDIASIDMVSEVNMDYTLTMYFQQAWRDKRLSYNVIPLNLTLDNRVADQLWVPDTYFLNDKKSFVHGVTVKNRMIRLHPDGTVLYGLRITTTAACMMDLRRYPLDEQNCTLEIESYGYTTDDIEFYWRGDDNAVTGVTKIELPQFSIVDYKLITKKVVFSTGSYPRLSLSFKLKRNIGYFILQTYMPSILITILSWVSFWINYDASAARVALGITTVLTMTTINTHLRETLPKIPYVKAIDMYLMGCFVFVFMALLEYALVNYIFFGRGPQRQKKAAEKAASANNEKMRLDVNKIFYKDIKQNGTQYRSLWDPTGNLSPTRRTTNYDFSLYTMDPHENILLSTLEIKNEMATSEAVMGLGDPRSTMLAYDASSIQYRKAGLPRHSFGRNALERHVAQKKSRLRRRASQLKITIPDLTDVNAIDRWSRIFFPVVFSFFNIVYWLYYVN
T1 sequence (P18507 whole entry): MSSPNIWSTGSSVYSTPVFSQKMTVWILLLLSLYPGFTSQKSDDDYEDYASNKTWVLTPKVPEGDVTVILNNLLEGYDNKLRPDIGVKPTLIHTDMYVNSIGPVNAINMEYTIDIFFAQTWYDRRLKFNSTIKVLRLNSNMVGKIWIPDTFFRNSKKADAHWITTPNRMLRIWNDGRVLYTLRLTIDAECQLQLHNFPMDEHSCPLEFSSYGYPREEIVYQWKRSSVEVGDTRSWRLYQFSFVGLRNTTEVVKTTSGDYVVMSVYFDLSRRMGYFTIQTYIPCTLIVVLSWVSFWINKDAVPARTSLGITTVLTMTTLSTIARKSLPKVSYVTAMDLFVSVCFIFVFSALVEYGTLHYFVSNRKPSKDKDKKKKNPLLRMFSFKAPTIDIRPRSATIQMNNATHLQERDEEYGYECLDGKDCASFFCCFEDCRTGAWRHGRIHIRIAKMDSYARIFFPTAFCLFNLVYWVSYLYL

[4] = Chemical stability of the compound; type: physicochemical
[5] = Drug uptake in C57BL/6JRj mouse brain at 10 mg/kg, ip after 30 mins by LC-MS analysis; type: ADME, organism-based; conditions: read-out: Drug uptake
Summary of the method: (§1)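 Mice dosed i.p. at 10 mg/kg. Compound concentrations measured in brain (ng/g) and plasma (ng/mL). Brain-to-plasma distribution ratio taken from these two concentrations.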

[6] = Plasma concentration in C57BL/6JRj mouse at 10 mg/kg, ip after 30 mins by LC-MS analysis; type: ADME, organism-based; summary of the method: as §1
[7] = Ratio of drug uptake in C57BL/6JRj mouse brain to plasma at 10 mg/kg, ip after 30 mins by LC-MS analysis; type: ADME, organism-based; conditions: read-out: BPR; summary of the method: as §1
[8] = Metabolic stability in mouse liver microsomes assessed as compound remaining at 20 uM preincubated for 5 mins followed by NADPH addition and measured at 0 min by UHPLC-MS/MS analysis; type: ADME, Microsome; conditions: read-out: Stability
Summary of the method: (§2)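 Parent loss and parent-drug formation quantified by UHPLC-MS/MS. Percent remaining = internal-standard-corrected peak area at each time ÷ peak area at 0 min × 100. The 0-min peak area was compared with freshly prepared compound in neat buffer and MeCN. A dash at 0 min means the compound degraded during sample preparation and pre-incubation. Mean of three biological replicates.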

[9] = Metabolic stability in mouse liver microsomes assessed as compound remaining at 20 uM preincubated for 5 mins followed by NADPH addition and measured at 30 mins by UHPLC-MS/MS analysis; type: ADME, Microsome; conditions: read-out: Stability; summary of the method: as §2
[10] = Metabolic stability in mouse liver microsomes assessed as compound remaining at 20 uM preincubated for 5 mins followed by NADPH addition and measured at 60 mins by UHPLC-MS/MS analysis; type: ADME, Microsome; conditions: read-out: Stability; summary of the method: as §2
[11] = Metabolic stability in mouse plasma assessed as compound remaining at 10 uM preincubated for 5 mins followed by NADPH addition and measured at 0 min by UHPLC-MS/MS analysis; type: ADME, cell-free; conditions: read-out: Stability; summary of the method: as §2
[12] = Metabolic stability in mouse plasma assessed as compound remaining at 10 uM preincubated for 5 mins followed by NADPH addition and measured at 60 mins by UHPLC-MS/MS analysis; type: ADME, cell-free; conditions: read-out: Stability; summary of the method: as §2
[13] = Metabolic stability in mouse plasma assessed as compound remaining at 10 uM preincubated for 5 mins followed by NADPH addition and measured at 120 mins by UHPLC-MS/MS analysis; type: ADME, cell-free; conditions: read-out: Stability; summary of the method: as §2
[14] = Dissociation constant, pKa of the compound; type: physicochemical
[15] = Agonist activity at GABA(B) receptor (unknown origin); design: species or system Homo sapiens

Row | SMILES | Ki [1] | Ki [2] | further results
1 | On1cc(C2CCNCC2)c(-c2cccc(-c3ccccc3)c2)n1 | 0.03 µM | > 100 µM | 
2 | O=C(O)CCC(O)c1ccc(OCc2ccccc2)cc1 (stereo unspecified) | > 100 µM | 0.12 µM | 
3 | N=c1ccc(-c2ccc(Cl)cc2)nn1CCCC(=O)O | 0.61 µM | 11 µM | pKi [1]: 6.23; pKi [2]: 4.99
4 | N=c1ccc(-c2ccccc2)nn1CCCC(=O)O | 0.81 µM | 100 µM | 
5 | N=c1ccc(-c2ccc(OCc3ccccc3)cc2)nn1CCCC(=O)O | 0.016 µM | 3.1 µM | 
6 | N=c1ccc(-c2ccc(O)cc2)nn1CCCC(=O)O | 0.22 µM | 15 µM | IC50 [3]: 11 µM
7 | COc1cccc(-c2ccc3nc(CC(=O)O)cn3n2)c1 | > 100 µM | 0.44 µM | 
8 | COc1ccc(C2=NN3CC(CC(=O)O)N=C3C=C2)cc1 (stereo unspecified) | > 100 µM | 45 µM | 
9 | CC(C)(C)C(=O)OCOC(=O)Cc1cn2nc(-c3ccc(Cl)cc3)ccc2n1 |  |  | Stability [4]: Unstable
10 | CC(C)(C)OC(=O)Cc1cn2nc(-c3ccc(Cl)cc3)ccc2n1 |  |  | concentration at 0.5 h [5]: 798 ng/g; concentration at 0.5 h [6]: 212 ng/mL; Kp at 0.5 h [7]: 3.68; remaining at 0 h, 20 µM [8]: 100%; remaining at 0.5 h, 20 µM [9]: 90%; remaining at 1 h, 20 µM [10]: 98%; remaining at 0 h, 10 µM [11]: 100%; remaining at 1 h, 10 µM [12]: 51%; remaining at 2 h, 10 µM [13]: 36%
11 | CCOC(=O)Cc1cn2nc(-c3ccc(Cl)cc3)ccc2n1 |  |  | Stability [4]: Unstable
12 | O=C(O)Cc1cn2nc(-c3ccc(Cl)cc3)ccc2n1 | > 100 µM | 0.22 µM | concentration at 0.5 h [5]: 59 ng/g; concentration at 0.5 h [6]: 7600 ng/mL; Kp at 0.5 h [7]: 0.008; remaining at 0 h, 20 µM [8]: 100%; remaining at 0.5 h, 20 µM [9]: 105%; remaining at 1 h, 20 µM [10]: 100%; remaining at 0 h, 10 µM [11]: 100%; remaining at 1 h, 10 µM [12]: 97%; remaining at 2 h, 10 µM [13]: 99%; Stability [4]: Stable; pKa [14]: 4.5
13 | COc1ccc(-c2ccc3nc(CC(=O)O)cn3n2)cc1 | > 100 µM | 0.83 µM | pKi [2]: 6.09
14 | COc1cccc(C2=NN3CC(CC(=O)O)N=C3C=C2)c1 (stereo unspecified) | > 100 µM | > 100 µM | 
15 | O=C(O)Cc1cn2ccccc2n1 | > 100 µM | 72 µM | 
16 | O=C(O)CC1CN2N=C(c3ccc(Cl)cc3)C=CC2=N1 (stereo unspecified) | > 100 µM | 146 µM | pKa [14]: 9.7

Row | SMILES | Ki [1] | Ki [2] | further results
17 | N=c1ccc(-c2ccc([N+](=O)[O-])cc2)nn1CCCC(=O)O | 0.75 µM | 14 µM | IC50 [3]: 30 µM
18 | O=C(O)CC1CN2N=C(c3cccc(Cl)c3)C=CC2=N1 (stereo unspecified) | > 100 µM | > 100 µM | 
19 | O=C(O)Cc1cn2ncccc2n1 | > 100 µM | 9.9 µM | 
20 | CC(=O)OCOC(=O)Cc1cn2nc(-c3ccc(Cl)cc3)ccc2n1 |  |  | Stability [4]: Unstable
21 | N=c1ccc(-c2cccc(N)c2)nn1CCCC(=O)O | 1.1 µM | 30 µM | IC50 [3]: 30 µM
22 | O=C(O)Cc1cn2nc(-c3cccc(Cl)c3)ccc2n1 | > 100 µM | 0.23 µM | 
23 | O=C(O)Cc1cn2nc(-c3ccc(Cl)c(Cl)c3)ccc2n1 | > 100 µM | 0.19 µM | pKi [2]: 6.77
24 | O=C(O)Cc1cn2nc(-c3ccc(OCc4ccccc4)cc3)ccc2n1 | > 100 µM | 2.2 µM | 
25 | N=c1ccc(-c2cccc(Cl)c2)nn1CCCC(=O)O | 0.039 µM | 21 µM | pKi [2]: 4.66
26 | N=c1ccc(-c2cccc([N+](=O)[O-])c2)nn1CCCC(=O)O | 0.078 µM | 13 µM | IC50 [3]: 4.4 µM
27 | O=C(O)CC1CN2N=C(c3ccccc3)C=CC2=N1 (stereo unspecified) | > 100 µM | 427 µM | pKi [2]: 3.41
28 | N=c1ccc(-c2cccc(OCc3ccccc3)c2)nn1CCCC(=O)O | 0.87 µM | 4.2 µM | pKi [1]: 6.07; pKi [2]: 5.39
29 | N=c1ccc(-c2cccc(O)c2)nn1CCCC(=O)O | 0.13 µM | 16 µM | IC50 [3]: 3.9 µM
30 | O=C(O)Cc1cn2nc(-c3cccc(OCc4ccccc4)c3)ccc2n1 | > 100 µM | 0.51 µM | pKi [2]: 6.33
31 | O=C(O)CCCO [OXYBATE] |  |  | EC50 [15]: 5000 µM
